Tests used:
[1] = Therapeutic index, ratio of CC50 for human TZM-bl cells to EC50 for HIV1 NL4-3; format: cell-based; conditions: read-out: Ratio CC50/EC50
Method in brief: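 TI calculated as CC50 (uninfected TZM-bl growth inhibition) divided by EC50 (NL4-3 replication inhibition in TZM-bl luciferase reporter assay).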

[2] = tested on: Human immunodeficiency virus 1; assay: Antiviral activity against Human immunodeficiency virus 1 NL4-3 infected in human TZM-bl cells assessed as inhibition of viral replication after 48 hrs by luciferase reporter gene assay; format: functional, organism-based; conditions: Human immunodeficiency virus 1, NL4-3, TZM-bl
Method in brief: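 Single-round infection of TZM-bl cells with HIV-1 NL4-3 at 200 TCID50, mixed with test samples at eight four-fold serial dilutions in growth medium. After 48 h, medium is removed and luciferase reagent added. Luminescence is then read. EC50 is the concentration giving 50% reduction in RLU versus virus control wells, after background RLU subtraction.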

[3] = Cytotoxicity against human TZM-bl cells assessed as inhibition of cell growth; format: cell-based
Method in brief: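 Uninfected TZM-bl cells exposed to test samples. CC50 is the concentration inhibiting cell growth by 50%.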

| Structure (SMILES) | EC50 [2] | selectivity ratio [1] | CC50 [3] |
| --- | --- | --- | --- |
| CCc1cc(=O)c2ccc3c(c2o1)[C@@H](OC(=O)C12CCC(C)(C(=O)O1)C2(C)C)[C@@H](OC(=O)C12CCC(C)(C(=O)O1)C2(C)C)C(C)(C)O3 (stereo partly drawn) | – | 119 | – |
| CCc1cc(=O)c2ccc3c(c2o1)[C@@H](OC(=O)C12CCC(C)(C(=O)O1)C2(C)C)[C@@H](OC(=O)C12CCC(C)(C(=O)O1)C2(C)C)C(C)(C)S3 (stereo partly drawn) | 54 nM | 100 | 5400 nM |
| Cc1cc(=O)oc2c3c(ccc12)SC(C)(C)[C@H](OC(=O)[C@@]12CC[C@@](C)(C(=O)O1)C2(C)C)[C@@H]3OC(=O)[C@@]12CC[C@@](C)(C(=O)O1)C2(C)C | 128 nM | > 238 | – |
| Cc1cc(=O)oc2c3c(ccc12)SC(C)(C)[C@@H](OC(=O)[C@@]12CC[C@@](C)(C(=O)O1)C2(C)C)[C@H]3OC(=O)[C@@]12CC[C@@](C)(C(=O)O1)C2(C)C | 8590 nM | > 3.6 | > 30600 nM |

The next lines start with results.

| EC50 [2] | Structure (SMILES) | selectivity ratio [1] | CC50 [3] |
| --- | --- | --- | --- |
| 38 nM | CCc1cc(=O)c2ccc3c(c2o1)[C@@H](OC(=O)C12CCC(C)(C(=O)O1)C2(C)C)[C@@H](OC(=O)C12CCC(C)(C(=O)O1)C2(C)C)[C@H](C)S3 (stereo partly drawn) | 48 | 1840 nM |
| 30 nM | CCc1cc(=O)c2ccc3c(c2o1)[C@@H](OC(=O)C12CCC(C)(C(=O)O1)C2(C)C)[C@@H](OC(=O)C12CCC(C)(C(=O)O1)C2(C)C)[C@H](C)O3 (stereo partly drawn) | 153 | 4550 nM |
| 184 nM | CCc1cc(=O)c2ccc3c(c2o1)[C@H](OC(=O)C12CCC(C)(C(=O)O1)C2(C)C)[C@H](OC(=O)C12CCC(C)(C(=O)O1)C2(C)C)[C@@H](C)S3 (stereo partly drawn) | 20.8 | 3830 nM |

From ChEMBL document CHEMBL1833958, “Anti-AIDS agents 87. New bio-isosteric dicamphanoyl-dihydropyranochromone (DCP) and dicamphanoyl-khellactone (DCK) analogues with potent anti-HIV activity” (Bioorg Med Chem Lett, 2011)
